{"source": "ChEMBL document CHEMBL1122008", "about": "“Lipophilic 5'-(alkyl phosphate) esters of 1-beta-D-arabinofuranosylcytosine and its N4-acyl and 2,2'-anhydro-3'-O-acyl derivatives as potential prodrugs” (1982)", "type_in_all_cases": "functional", "key": {"Mus musculus [1]": {"test_system": "Mus musculus", "test": "Antitumor activity against L1210 leukemia in mice (Average weight per mouse on day 1.) at the dose of 100 mg/kg", "how_it_was_run": "(§1)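 Male B6D2F1J mice (5–9 per group) received 10^5 L1210 cells i.p. on day 0 and drug from day 1, given qd×5 or q4d(2,6). Vehicles were sterile water, 0.05 M potassium phosphate pH 7.4, or 0.4% Tween 80/0.5% CMC/0.9% benzyl alcohol/0.9% saline. Read-out is average body weight per mouse (g) on day 1.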"}, "Mus musculus [2]": {"test_system": "Mus musculus", "test": "Antitumor activity against L1210 leukemia in mice (Average 7-day weight change) at the dose of 250 mg/kg", "how_it_was_run": "(§2)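 Male B6D2F1J mice, groups of five to nine, inoculated ip with 10^5 L1210 cells on day 0. Drug treatment started day 1 on qd×5 or q4d(2,6) schedule. Vehicles: ara-C in sterile water; the n-butyl phosphate ester in 0.05 M pH 7.4 potassium phosphate buffer; others as suspensions in 0.4% Tween 80/0.5% low-density CMC/0.9% benzyl alcohol/0.9% saline. Mice weighed days 1 and 7; 7-day weight change given as g/mouse and %.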"}, "Mus musculus [3]": {"test_system": "Mus musculus", "test": "Antitumor activity against L1210/ara-C leukemia in mice (Average 7-day weight change) at the dose of 50 mg/kg", "how_it_was_run": "(§3)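 Male B6D2F1J mice, groups of 5–9, inoculated ip with 10^5 L1210/ara-C cells on day 0. Dosing began day 1 on a qd×5 or q4d(2,6) schedule. Ara-C was given in sterile water, the n-butyl phosphate ester in 0.05 M pH 7.4 potassium phosphate buffer, and others as suspensions in 0.4% Tween 80/0.5% CMC/0.9% benzyl alcohol/0.9% saline. Mice were weighed on days 1 and 7; 7-day change given in g and %.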"}, "Mus musculus [4]": {"test_system": "Mus musculus", "test": "Antitumor activity against L1210/ara-C leukemia in mice (Average 7-day weight change) at the dose of 500 mg/kg", "how_it_was_run": "as §3"}, "Mus musculus [5]": {"test_system": "Mus musculus", "test": "Antitumor activity against L1210 leukemia in mice (Percent increase in life span.) at the dose of 200 mg/kg", "how_it_was_run": "(§4)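 Male B6D2F1J mice, groups of 5–9, inoculated ip with 10^5 L1210 cells on day 0. Dosing starts day 1 on a qd×5 or q4d(2,6) schedule. Vehicles are sterile water, pH 7.4 0.05 M potassium phosphate buffer, or 0.4% Tween 80/0.5% CMC/0.9% benzyl alcohol/0.9% saline. %ILS = (T/C − 1)×100 from median survival. Weights taken days 1 and 7.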"}, "Mus musculus [6]": {"test_system": "Mus musculus", "test": "Antitumor activity against L1210 leukemia in mice (Average 7-day weight change) at the dose of 100 mg/kg", "how_it_was_run": "as §2"}, "Mus musculus [7]": {"test_system": "Mus musculus", "test": "Antitumor activity against L1210/ara-C leukemia in mice (Average 7-day weight change (%)) at the dose of 500 mg/kg", "how_it_was_run": "(§5)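 Male B6D2F1J mice (5–9 per group) were given 10^5 L1210/ara-C cells i.p. on day 0, with treatment from day 1 on qd×5 or q4d(2,6). Vehicles were sterile water, pH 7.4 0.05 M phosphate buffer, or a Tween 80/CMC/benzyl alcohol saline suspension. Weights were taken on days 1 and 7; change is expressed in g/mouse and as a percentage.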"}, "Mus musculus [8]": {"test_system": "Mus musculus", "test": "Antitumor activity against L1210 leukemia in mice (Average weight per mouse on day 1.) at the dose of 1000 mg/kg", "how_it_was_run": "as §1"}, "Mus musculus [9]": {"test_system": "Mus musculus", "test": "Antitumor activity against L1210 leukemia in mice (Average weight per mouse on day 1.) at the dose of 250 mg/kg", "how_it_was_run": "as §1"}, "Mus musculus [10]": {"test_system": "Mus musculus", "test": "Antitumor activity against L1210/ara-C leukemia in mice (Percent increase in life span.) at the dose of 250 mg/kg", "how_it_was_run": "(§6)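 Same protocol as the L1210 assay, but with 10^5 kinase-deficient L1210/ara-C cells inoculated ip into male B6D2F1J mice (groups of 5–9) on day 0. Treatment begins day 1, qd×5 or q4d(2,6). %ILS = (T/C − 1)×100 using median survival times of treated and control groups. Body weight recorded days 1 and 7.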"}, "Mus musculus [11]": {"test_system": "Mus musculus", "test": "Antitumor activity against L1210 leukemia in mice (Average 7-day weight change (%)) at the dose of 200 mg/kg", "how_it_was_run": "as §2"}, "Mus musculus [12]": {"test_system": "Mus musculus", "test": "Antitumor activity against L1210 leukemia in mice (Average 7-day weight change (%)) at the dose of 50 mg/kg", "how_it_was_run": "as §2"}, "Mus musculus [13]": {"test_system": "Mus musculus", "test": "Antitumor activity against L1210/ara-C leukemia in mice (Average 7-day weight change (%)) at the dose of 250 mg/kg", "how_it_was_run": "as §5"}, "Mus musculus [14]": {"test_system": "Mus musculus", "test": "Antitumor activity against L1210/ara-C leukemia in mice (Average weight per mouse on day 1.) at the dose of 500 mg/kg", "how_it_was_run": "as §3"}, "Mus musculus [15]": {"test_system": "Mus musculus", "test": "Antitumor activity against L1210 leukemia in mice (Average 7-day weight change (%)) at the dose of 500 mg/kg", "how_it_was_run": "as §2"}, "Mus musculus [16]": {"test_system": "Mus musculus", "test": "Antitumor activity against L1210/ara-C leukemia in mice (Average 7-day weight change (%)) at the dose of 100 mg/kg", "how_it_was_run": "as §5"}, "Mus musculus [17]": {"test_system": "Mus musculus", "test": "Antitumor activity against L1210 leukemia in mice (Percent increase in life span.) at the dose of 50 mg/kg", "how_it_was_run": "as §4"}, "Mus musculus [18]": {"test_system": "Mus musculus", "test": "Antitumor activity against L1210 leukemia in mice (Average weight per mouse on day 1.) at the dose of 500 mg/kg", "how_it_was_run": "as §1"}, "Mus musculus [19]": {"test_system": "Mus musculus", "test": "Antitumor activity against L1210 leukemia in mice (Percent increase in life span.) at the dose of 250 mg/kg", "how_it_was_run": "as §4"}, "Mus musculus [20]": {"test_system": "Mus musculus", "test": "Antitumor activity against L1210 leukemia in mice (Percent increase in life span.) at the dose of 500 mg/kg", "how_it_was_run": "as §4"}, "Mus musculus [21]": {"test_system": "Mus musculus", "test": "Antitumor activity against L1210 leukemia in mice (Average 7-day weight change) at the dose of 200 mg/kg", "how_it_was_run": "as §2"}, "Mus musculus [22]": {"test_system": "Mus musculus", "test": "Antitumor activity against L1210 leukemia in mice (Percent increase in life span.) at the dose of 100 mg/kg", "how_it_was_run": "as §4"}, "Mus musculus [23]": {"test_system": "Mus musculus", "test": "Antitumor activity against L1210/ara-C leukemia in mice (Average 7-day weight change (%)) at the dose of 1000 mg/kg", "how_it_was_run": "as §5"}, "Mus musculus [24]": {"test_system": "Mus musculus", "test": "Antitumor activity against L1210 leukemia in mice (Average 7-day weight change) at the dose of 1000 mg/kg", "how_it_was_run": "as §2"}, "Mus musculus [25]": {"test_system": "Mus musculus", "test": "Antitumor activity against L1210/ara-C leukemia in mice (Average weight per mouse on day 1.) at the dose of 250 mg/kg", "how_it_was_run": "as §3"}, "Mus musculus [26]": {"test_system": "Mus musculus", "test": "Antitumor activity against L1210 leukemia in mice (Percent increase in life span.) at the dose of 1000 mg/kg", "how_it_was_run": "as §4"}, "Mus musculus [27]": {"test_system": "Mus musculus", "test": "Antitumor activity against L1210 leukemia in mice (Average 7-day weight change (%)) at the dose of 100 mg/kg", "how_it_was_run": "as §2"}, "Mus musculus [28]": {"test_system": "Mus musculus", "test": "Antitumor activity against L1210/ara-C leukemia in mice (Percent increase in life span.) at the dose of 200 mg/kg", "how_it_was_run": "as §6"}, "Mus musculus [29]": {"test_system": "Mus musculus", "test": "Antitumor activity against L1210/ara-C leukemia in mice (Average 7-day weight change) at the dose of 100 mg/kg", "how_it_was_run": "as §5"}, "Mus musculus [30]": {"test_system": "Mus musculus", "test": "Antitumor activity against L1210/ara-C leukemia in mice (Average weight per mouse on day 1.) at the dose of 100 mg/kg", "how_it_was_run": "as §3"}, "Mus musculus [31]": {"test_system": "Mus musculus", "test": "Antitumor activity against L1210 leukemia in mice (Average weight per mouse on day 1.) at the dose of 50 mg/kg", "how_it_was_run": "as §1"}, "Mus musculus [32]": {"test_system": "Mus musculus", "test": "Antitumor activity against L1210 leukemia in mice (Average 7-day weight change (%)) at the dose of 250 mg/kg", "how_it_was_run": "as §2"}}}
{"smiles": "Nc1ccn([C@@H]2O[C@H](CO)[C@@H](O)[C@@H]2O)c(=O)n1", "note": "[CYTARABINE]", "values": [{"measurement": "Average weight", "setting": "Mus musculus [1]", "result": 22.4, "unit": "g mouse-1"}, {"measurement": "Weight change", "setting": "Mus musculus [2]", "result": 1.4, "unit": "g mouse-1"}, {"measurement": "Weight change", "setting": "Mus musculus [3]", "result": 0.8, "unit": "g mouse-1"}, {"measurement": "Weight change", "setting": "Mus musculus [4]", "result": 3.8, "unit": "g mouse-1"}, {"measurement": "ILS at 200 mg/kg", "setting": "Mus musculus [5]", "result": 112, "unit": "%"}, {"measurement": "Weight change", "setting": "Mus musculus [6]", "result": -1, "unit": "g mouse-1"}, {"measurement": "Weight change", "setting": "Mus musculus [7]", "result": 19, "unit": "%"}, {"measurement": "Average weight", "setting": "Mus musculus [8]", "result": 24, "unit": "g mouse-1"}, {"measurement": "Average weight", "setting": "Mus musculus [9]", "result": 21.4, "unit": "g mouse-1"}, {"measurement": "ILS at 250 mg/kg", "setting": "Mus musculus [10]", "result": 12, "unit": "%"}, {"measurement": "Weight change", "setting": "Mus musculus [11]", "result": -7, "unit": "%"}, {"measurement": "Weight change", "setting": "Mus musculus [12]", "result": 0, "unit": "%"}, {"measurement": "Weight change", "setting": "Mus musculus [13]", "result": 20, "unit": "%"}, {"measurement": "Average weight", "setting": "Mus musculus [14]", "result": 20.2, "unit": "g mouse-1"}, {"measurement": "Weight change", "setting": "Mus musculus [15]", "result": 2, "unit": "%"}, {"measurement": "Weight change", "setting": "Mus musculus [16]", "result": -4, "unit": "%"}, {"measurement": "ILS at 50 mg/kg", "setting": "Mus musculus [17]", "result": 75, "unit": "%"}, {"measurement": "Average weight", "setting": "Mus musculus [18]", "result": 22.6, "unit": "g mouse-1"}, {"measurement": "ILS at 250 mg/kg", "setting": "Mus musculus [19]", "result": 62, "unit": "%"}, {"measurement": "ILS at 500 mg/kg", "setting": "Mus musculus [20]", "result": 62, "unit": "%"}, {"measurement": "Weight change", "setting": "Mus musculus [21]", "result": -1.6, "unit": "g mouse-1"}, {"measurement": "ILS at 100 mg/kg", "setting": "Mus musculus [22]", "result": 100, "unit": "%"}, {"measurement": "Weight change", "setting": "Mus musculus [23]", "result": 11, "unit": "%"}, {"measurement": "Weight change", "setting": "Mus musculus [24]", "result": 0.8, "unit": "g mouse-1"}, {"measurement": "Average weight", "setting": "Mus musculus [25]", "result": 19.4, "unit": "g mouse-1"}, {"measurement": "ILS at 1000 mg/kg", "setting": "Mus musculus [26]", "result": 87, "unit": "%"}, {"measurement": "Weight change", "setting": "Mus musculus [27]", "result": -5, "unit": "%"}, {"measurement": "ILS at 200 mg/kg", "setting": "Mus musculus [28]", "result": -13, "unit": "%"}, {"measurement": "Weight change", "setting": "Mus musculus [29]", "result": -1.1, "unit": "g mouse-1"}, {"measurement": "Average weight", "setting": "Mus musculus [30]", "result": 24, "unit": "g mouse-1"}, {"measurement": "Average weight", "setting": "Mus musculus [31]", "result": 24, "unit": "g mouse-1"}, {"measurement": "Weight change", "setting": "Mus musculus [32]", "result": 7, "unit": "%"}]}
